High-throughput results (PubChem)
LMP1 NFkB inh: inhibitors of Epstein-Barr LMP1-induced NF-kappaB reporter | LMP1-induced NF-kappaB luciferase reporter cells, luminescence | inhibition, % at 12.5 µM | 0.69% of 350,000 active | AID 504558; in the data active means inhibition above about 41%;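 further: 0% = neutral control wells and 100% = reference inhibitor control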
Shn3 3UTR inh: Schnurri-3 reporter inhibition in Clone20 osteoblasts; Clone20 osteoblast Shn3 3'UTR firefly luciferase, 24 h; inhibition, % at 12.5 µM; 0.52% of 360,000 active;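 active means mean inhibition of at least 75% with every replicate also reaching 75%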;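 further: 0% = median of neutral control wells and 100% = pilot-screen positive control compound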
PAX8 inh HTS: lowers PAX8-driven luciferase in RMG-I cells. RMG-I TPO-luciferase reporter, SteadyGlo, 24 h. inhibition, % at 12.6 µM. 1.2% of 360,000 active;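 active means mean replicate inhibition at least 60% with every replicate also reaching 60%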;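 further: luciferase light reporting Pax8 driven TPO promoter activity; plate controls were median of neutral control wells for no effect and mitoxantrone controls for full effect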
EWS-Fli inh: EWS/Fli transcriptional activity inhibition; A673 NR0B1-luciferase reporter, viability-normalised; inhibition, % at 12.6 µM; 0.67% of 350,000 active; AID 651661;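 active means mean inhibition of at least 50% after viability correction, with every replicate also passing that limit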;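 further: firefly luciferase signal divided by Alamar Blue viability fluorescence both relative to DMSO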
aSyn UTR inh: 5' untranslated region of α-synuclein, MLPCN primary screen | alpha-synuclein 5'UTR reporter, inhibitor activity | inhibition, % (tested at 7.5 µM) | 0.82% of 300,000 active; in the data active means inhibition above about 60%;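 further: H4 neuroglioblastoma cells stably carrying SNCA 5'UTR luciferase fusion; 0% = DMSO wells and 100% = positive control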
FN deposition inh: fibronectin deposition inhibition. 0.086% of 350,000 active. inhibition, % at 12.6 µM. AID 743247. AH1F fibroblasts, Alexa488-fibronectin deposition fluorescence, overnight;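 active means mean inhibition across replicates of 30% or more, regardless of how many single replicates reach that level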;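 further: positive control wells lacked labelled fibronectin entirely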
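Schedule: 1 h cell adhesion before compound, then overnight fibronectin incubation; test system: AH1F fibroblast monolayer depositing Alexa488-labelled fibronectin into matrix; quantity: 10000 AH1F cells per well; probe or stimulus: fluorescent fibronectin at 24 nM final; signal: fluorescence, ex 485 nm, em 525 nm; evaluation: percent inhibition as loss of matrix-bound fibronectin fluorescence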
Starred values were filed as active, the others as inactive; u = inconclusive; x = no result given. Only some compounds are listed: those with a hit (about 2.1% of all), similar ones and a draw of the others.

SMILES	LMP1 NFkB inh	Shn3 3UTR inh	PAX8 inh HTS	EWS-Fli inh	aSyn UTR inh	FN deposition inh
O=C(Cc1ccc(Cl)cc1)c1c[nH]c(C(=O)NCc2cccnc2)c1	-8	0	-2	66*	22	x
O=C(COC(=O)c1ccc([N+](=O)[O-])o1)Nc1cccc(S(=O)(=O)N2CCCCC2)c1	2	-10	7	-2	14	-4
COc1ccc(NC(=O)Nc2ccc3c(c2)C(=O)N([C@@H](C)CO)C[C@@H](C)[C@@H](CN(C)C(=O)NC(C)C)O3)cc1	x	x	-10	-8	x	3
C[C@H](CO)N1C[C@H](C)[C@@H](CN(C)S(C)(=O)=O)Oc2ccc(NC(=O)Nc3cccc4ccccc34)cc2CC1=O	x	x	16	x	x	x
CN1C(=O)c2cc(NC(=O)Nc3ccc(F)cc3)ccc2OC[C@@H]2O[C@@H](CC(=O)NC3CCC3)CC[C@@H]21	x	x	50	3	x	7
C[C@H]1CN([C@@H](C)CO)S(=O)(=O)c2ccc(C3=CCCC3)cc2O[C@@H]1CN(C)S(=O)(=O)c1cn(C)cn1	x	x	-11	3	x	-18
Cc1cccc2cc(C#N)c(SCC(=O)NNC(=O)Cc3ccccc3)nc12	-6	11	21	x	9	0
Cc1cc(-n2c(SCC(=O)Nc3ccc(F)c(F)c3)nc3n[nH]c(C)c3c2=N)ccc1Cl	5	52	77*	14	51	-5
C[C@@H]1CN([C@H](C)CO)C(=O)c2cc(N(C)C)ccc2O[C@@H](C)CCCCO[C@H]1CN(C)S(=O)(=O)c1ccc(Cl)cc1	x	x	55	-30	x	x
c1ccc(CN=C(NCc2ccccc2)NCc2ccccc2)cc1	-5	83*	13	-15	x	-14
CCC(=O)NNc1nc2c(C)cc(C)cc2s1	-5	-20	-12	-18	-63	x
C[C@@H]1CN([C@H](C)CO)C(=O)c2cc(NS(=O)(=O)c3ccc(Cl)cc3)ccc2O[C@@H](C)CCCCO[C@H]1CN(C)Cc1ccc(C(F)(F)F)cc1	x	x	99*	62*	x	17
COc1ccc(/C=C2\SC(=O)N(CC(=O)Nc3cccc(C)c3)C2=O)cc1O	-5	0	-11	72*	-20	4
C=CCN1CCCc2c(-c3ccc(OCCO)cc3)noc2-c2cc(OC)c(OC)cc2CC1	x	x	12	-8	x	x
C[C@@H]1CN([C@@H](C)CO)C(=O)c2cc(NC(=O)Nc3ccc(F)cc3)ccc2O[C@@H](C)CCCCO[C@H]1CN(C)Cc1ccc(Cl)c(Cl)c1	x	x	72*	4	x	x
Cc1onc(C(=O)N2CCN(C(c3ccccc3)c3ccccc3)CC2)c1[N+](=O)[O-]	-12	-2	97*	27	0	27
CCC(Oc1ccccc1)C(=O)NC1CCSC1=O (stereo unspecified)	66*	-6	16	-7	-2	4
O=C1N[C@@H](Cc2ccccc2)COCc2cnnn2CC[C@H]1Cc1cccc(F)c1	x	x	x	x	x	1
CN(C)c1cccc(C(=O)Nc2nc3ccccc3[nH]2)c1	44*	14	-14	38	36	-2
NCCc1c(-c2ccccc2)n(-c2ccccc2)c2ccccc12	-12	36	-6	13	23	44*
CCNC(=O)C[C@H]1CC[C@@H]2[C@@H](COc3ccc(NC(=O)c4cc(C)on4)cc3C(=O)N2C)O1	x	x	-16	4	x	2
O=C1C=CC(=O)N1CCNc1ncc(C(F)(F)F)cc1Cl	24	86*	u	16	10	2
OC(CNCCc1ccc(Cl)cc1)COc1ccc2ccccc2c1 (stereo unspecified)	-13	4	9	22	x	-14
COc1ccc(NC(=O)Nc2ccc3c(c2)CC(=O)N([C@H](C)CO)C[C@H](C)[C@@H](CN(C)S(=O)(=O)c2cccs2)O3)cc1	x	x	-4	-4	x	-2
O=c1cccc2c1c1cc[nH]c3ccc(=O)n2c31	16	-27	x	28	79*	x
Cc1cnc(NC(=O)C2COc3ccccc3O2)s1 (stereo unspecified)	26	34	x	x	71*	x
CC(C)NC1(C(N)=O)CCNCC1	6	87*	7	0	x	-2
O=C(Nc1ccc(F)cc1)N1CC(=O)N2[C@H](CO)[C@H](c3ccc(C4=CCCC4)cc3)[C@H]2C1	x	x	4	-8	x	6
